In ChEMBL document CHEMBL1255303, “In vitro and in vivo antifungal activities of T-2307, a novel arylamidine” (2008):
≈ marks a conversion by molar mass, not a printed value.

What was measured:
Assay type in all cases: functional
Candida albicans [1] = assay: Antifungal activity against Candida albicans ATCC 10261 after 48 hrs by broth microdilution method; conditions: ATCC 10261, 48 h
Procedure, shortened: (§1)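 CLSI M27-A2 (yeasts) / M38-A (moulds) broth microdilution in RPMI 1640 buffered to pH 7.0 with 0.165 M MOPS. Malassezia furfur got the same medium supplemented with glucose, bile salts, glycerol, glycerol monostearate and Tween 20. Final inoculum 0.65 × 10^3–2.5 × 10^3 CFU/ml for yeasts and 0.87 × 10^4–3.8 × 10^4 CFU/ml for filamentous fungi. Incubation at 35°C except M. racemosus and F. solani, which were held at 30°C.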

Candida albicans [2] = assay: Antifungal activity against Candida albicans ATCC 24433 after 48 hrs by broth microdilution method; conditions: ATCC 24433, 48 h
Procedure, shortened: (§2)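 CLSI M27-A2 (yeasts) or M38-A (A. fumigatus) broth microdilution in RPMI 1640 buffered to pH 7.0 with 0.165 M MOPS. Final inocula were 0.65–2.5 × 10^3 CFU/ml for yeasts and 0.87–3.8 × 10^4 CFU/ml for filamentous fungi. Incubation was at 35°C for about 48 h (72 h for C. neoformans). MIC was the lowest concentration giving a prominent (~50%) turbidity drop versus growth control; amphotericin B required complete inhibition.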

Candida albicans [3] = assay: Antifungal activity against Candida albicans ATCC 90028 after 48 hrs by broth microdilution method; conditions: ATCC 90028, 48 h; procedure, shortened: as §1
Candida dubliniensis = assay: Antifungal activity against Candida dubliniensis ATCC MYA-577 after 48 hrs by broth microdilution method; conditions: ATCC MYA-577, 48 h; procedure, shortened: as §1
Nakaseomyces glabratus = assay: Antifungal activity against Candida glabrata ATCC 90030 after 48 hrs by broth microdilution method; conditions: ATCC 90030, 48 h; procedure, shortened: as §1
Candida parapsilosis [4] = assay: Antifungal activity against Candida parapsilosis NBRC 10219 after 48 hrs by broth microdilution method; conditions: Lodderomyces parapsilosis, NBRC 10219, 48 h; procedure, shortened: as §2
Candida tropicalis [5] = assay: Antifungal activity against Candida tropicalis IFO 1400 after 48 hrs by broth microdilution method; conditions: IFO 1400, 48 h; procedure, shortened: as §1
Cryptococcus neoformans [6] = assay: Antifungal activity against Cryptococcus neoformans ATCC 90113 after 72 hrs by broth microdilution method; conditions: ATCC 90113, 72 h; procedure, shortened: as §1
Malassezia furfur = assay: Antifungal activity against Malassezia furfur NBRC 0656 after 48 hrs by broth microdilution method; conditions: NBRC 0656, 48 h; procedure, shortened: as §1
Trichosporon asahii = assay: Antifungal activity against Trichosporon asahii JCM 2466 after 48 hrs by broth microdilution method; conditions: JCM 2466, 48 h; procedure, shortened: as §1
Aspergillus fumigatus [7] = assay: Antifungal activity against Aspergillus fumigatus ATCC 16424 after 48 hrs by broth microdilution method; conditions: ATCC 16424, 48 h; procedure, shortened: as §2
Aspergillus fumigatus [8] = assay: Antifungal activity against Aspergillus fumigatus TIMM 0063 after 48 hrs by broth microdilution method; conditions: TIMM 0063, 48 h; procedure, shortened: as §1
Aspergillus nidulans = assay: Antifungal activity against Aspergillus nidulans NBRC 33017 after 48 hrs by broth microdilution method; conditions: NBRC 33017, 48 h; procedure, shortened: as §1
Aspergillus terreus = assay: Antifungal activity against Aspergillus terreus NBRC 33026 after 48 hrs by broth microdilution method; conditions: NBRC 33026, 48 h; procedure, shortened: as §1
Scedosporium boydii = assay: Antifungal activity against Pseudallescheria boydii NBRC 32229 after 72 hrs by broth microdilution method; conditions: NBRC 32229, 72 h; procedure, shortened: as §1
Lichtheimia corymbifera = assay: Antifungal activity against Absidia corymbifera NBRC 4009 after 24 hrs by broth microdilution method; conditions: NBRC 4009, 24 h; procedure, shortened: as §1
Mucor racemosus = assay: Antifungal activity against Mucor racemosus NBRC5403 after 24 hrs by broth microdilution method; conditions: NBRC5403, 24 h
Trichophyton rubrum = assay: Antifungal activity against Trichophyton rubrum NBRC 5467 after 72 hrs by broth microdilution method; conditions: NBRC 5467, 72 h; procedure, shortened: as §1
Candida albicans [9] = assay: Antifungal activity against Candida albicans ATCC 96901 after 47 hrs by broth microdilution method; conditions: ATCC 96901, 47 h
Procedure, shortened: (§3)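 Fluconazole-resistant or susceptible-dose-dependent ATCC C. albicans strains were tested by CLSI M27-A2 broth microdilution in RPMI 1640–0.165 M MOPS, pH 7.0, with a final inoculum of 1.1–1.5 × 10^3 CFU/ml at 35°C for about 47 h. MIC was the lowest concentration with a prominent (~50%) turbidity decrease relative to growth control; amphotericin B was read at complete inhibition.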

Candida albicans [10] = assay: Antifungal activity against Candida albicans ATCC MYA-573 after 47 hrs by broth microdilution method; conditions: ATCC MYA-573, 47 h; procedure, shortened: as §3
Candida albicans [11] = assay: Antifungal activity against Candida albicans ATCC MYA-1003 after 47 hrs by broth microdilution method; conditions: ATCC MYA-1003, 47 h; procedure, shortened: as §3
Candida albicans [12] = assay: Antifungal activity against Candida albicans clinical isolates after 48 hrs by broth microdilution method
Procedure, shortened: (§4)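 Clinical isolates from Japanese hospitals or culture collections were tested by broth microdilution in RPMI 1640-MOPS. Inoculum was 0.57 × 10^3–2.5 × 10^3 CFU/ml for yeasts and 0.4 × 10^4–3.3 × 10^4 CFU/ml for filamentous fungi. Incubation was at 35°C for about 48 h, or 72 h where footnoted. Results were summarised as MIC range, MIC50 and MIC90.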

Pichia kudriavzevii = assay: Antifungal activity against Candida krusei clinical isolates after 48 hrs by broth microdilution method
Procedure, shortened: (§5)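 Japanese hospital Candida isolates were tested by CLSI M27-A2 broth microdilution in RPMI 1640–MOPS, pH 7.0, with inocula of 0.57–2.5 × 10^3 CFU/ml at 35°C for about 48 h. Inocula came from 24-h potato dextrose agar cultures. MIC was the lowest concentration with about 50% turbidity reduction versus growth control (complete inhibition for amphotericin B). Range, MIC50 and MIC90 were reported.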

Candida parapsilosis [13] = assay: Antifungal activity against Candida parapsilosis clinical isolates after 48 hrs by broth microdilution method; conditions: Lodderomyces parapsilosis; procedure, shortened: as §5
Candida tropicalis [14] = assay: Antifungal activity against Candida tropicalis clinical isolates after 48 hrs by broth microdilution method; procedure, shortened: as §4
Cryptococcus neoformans [15] = assay: Antifungal activity against Cryptococcus neoformans clinical isolates after 72 hrs by broth microdilution method; procedure, shortened: as §4
Aspergillus fumigatus [16] = assay: Antifungal activity against Aspergillus fumigatus clinical isolates after 48 hrs by broth microdilution method; procedure, shortened: as §4

## C[C@@H]1[C@H](O)[C@@H](C)/C=C/C=C/C=C/C=C/C=C/C=C/C=C/[C@H](O[C@@H]2O[C@H](C)[C@@H](O)[C@H](N)[C@@H]2O)C[C@@H]2O[C@](O)(C[C@@H](O)C[C@@H](O)[C@H](O)CC[C@@H](O)C[C@@H](O)CC(=O)O[C@H]1C)C[C@H](O)[C@H]2C(=O)O [AMPHOTERICIN B]
Candida albicans [1]
  MFC: 2 µg/mL (≈ 2.16 µM)
  MIC: 1 µg/mL (≈ 1.08 µM)
Candida albicans [2]
  MFC: 1 µg/mL (≈ 1.08 µM)
  MIC: 1 µg/mL (≈ 1.08 µM)
Candida albicans [3]
  MFC: 1 µg/mL (≈ 1.08 µM)
  MIC: 1 µg/mL (≈ 1.08 µM)
Candida dubliniensis
  MFC: 2 µg/mL (≈ 2.16 µM)
  MIC: 1 µg/mL (≈ 1.08 µM)
Nakaseomyces glabratus
  MFC: 1 µg/mL (≈ 1.08 µM)
  MIC: 1 µg/mL (≈ 1.08 µM)
Candida parapsilosis [4]
  MFC: 1 µg/mL (≈ 1.08 µM)
  MIC: 1 µg/mL (≈ 1.08 µM)
Candida tropicalis [5]
  MFC: 1 µg/mL (≈ 1.08 µM)
  MIC: 1 µg/mL (≈ 1.08 µM)
Cryptococcus neoformans [6]
  MFC: 2 µg/mL (≈ 2.16 µM)
  MIC: 2 µg/mL (≈ 2.16 µM)
Malassezia furfur
  MFC: 64 µg/mL (≈ 69.3 µM)
  MIC: 0.5 µg/mL (≈ 0.541 µM)
Trichosporon asahii
  MFC: 4 µg/mL (≈ 4.33 µM)
  MIC: 2 µg/mL (≈ 2.16 µM)
Aspergillus fumigatus [7]
  MFC: 2 µg/mL (≈ 2.16 µM)
  MIC: 1 µg/mL (≈ 1.08 µM)
Aspergillus fumigatus [8]
  MFC: 2 µg/mL (≈ 2.16 µM)
  MIC: 2 µg/mL (≈ 2.16 µM)
Aspergillus nidulans
  MFC: 2 µg/mL (≈ 2.16 µM)
  MIC: 2 µg/mL (≈ 2.16 µM)
Aspergillus terreus
  MFC: > 64 µg/mL
  MIC: 2 µg/mL (≈ 2.16 µM)
Scedosporium boydii
  MFC: > 64 µg/mL
  MIC: > 64 µg/mL
Lichtheimia corymbifera
  MFC: > 64 µg/mL
  MIC: 2 µg/mL (≈ 2.16 µM)
Mucor racemosus
  MFC: 2 µg/mL (≈ 2.16 µM)
  MIC: 1 µg/mL (≈ 1.08 µM)
Trichophyton rubrum
  MFC: 1 µg/mL (≈ 1.08 µM)
  MIC: 1 µg/mL (≈ 1.08 µM)
Candida albicans [9]
  MIC: 1 µg/mL (≈ 1.08 µM)
Candida albicans [10]
  MIC: 2 µg/mL (≈ 2.16 µM)
Candida albicans [11]
  MIC: 2 µg/mL (≈ 2.16 µM)
Candida albicans [12]
  MIC50: 2 µg/mL (≈ 2.16 µM)
  MIC90: 2 µg/mL (≈ 2.16 µM)
Pichia kudriavzevii
  MIC: 2 µg/mL (≈ 2.16 µM)
  MIC50: 2 µg/mL (≈ 2.16 µM)
  MIC90: 2 µg/mL (≈ 2.16 µM)
Candida parapsilosis [13]
  MIC50: 2 µg/mL (≈ 2.16 µM)
  MIC90: 2 µg/mL (≈ 2.16 µM)
Candida tropicalis [14]
  MIC: 1 µg/mL (≈ 1.08 µM)
  MIC50: 1 µg/mL (≈ 1.08 µM)
  MIC90: 2 µg/mL (≈ 2.16 µM)
Cryptococcus neoformans [15]
  MIC: 1 µg/mL (≈ 1.08 µM)
  MIC50: 1 µg/mL (≈ 1.08 µM)
  MIC90: 1 µg/mL (≈ 1.08 µM)
Aspergillus fumigatus [16]
  MIC50: 2 µg/mL (≈ 2.16 µM)
  MIC90: 2 µg/mL (≈ 2.16 µM)
